Data: ChEMBL document CHEMBL1153728, “Quercetin reduces inflammatory pain: inhibition of oxidative stress and cytokine production” (2009)
The source made the active and inactive calls.

Legend:
Mus musculus [1] = assay: Antioxidant activity in ip dosed Swiss mouse assessed as inhibition of carrageenan-induced reduction in GSH level dosed 30 mins before carrageenan challenge measured after 3 hrs by fluorescence spectrophotometry; assay type: functional, organism-based
Outline: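 Swiss mice dosed ip 10-100 mg/kg 30 min before intraplantar carrageenin (100 µg/paw) or saline. Plantar skin from five mice pooled 3 h later, homogenized in 100 mM NaH2PO4 pH 8.0/5 mM EGTA, TCA-precipitated. Supernatant reacted with OPT 15 min, fluorescence ex 350/em 420 nm against 0-40 µM GSH standard, in triplicate.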

Mus musculus [2] = assay: Inhibition of carrageenan-induced IL1-beta production in Swiss mouse subcutaneous plantar tissue at 100 mg/kg, ip dosed 30 mins before carrageenan challenge measured after 3 hrs by ELISA; assay type: functional; settings: sc
Outline: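 Mice dosed ip 100 mg/kg 30 min before intraplantar carrageenin (100 µg/paw). Paw skin removed 3 h later under terminal anesthesia, homogenized in protease-inhibitor buffer. IL-1β measured by ELISA as pg/paw, with saline-injected controls; n = 5.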

Mus musculus [3] = assay: Muscle relaxant activity in Swiss mouse assessed as motor response at 100 mg/kg, ip after 3 hrs 30 mins by rotarod test; assay type: functional, organism-based; design: dose 100 mg/kg
Mus musculus [4] = assay: Antinociceptive activity in ip dosed Swiss mouse assessed as inhibition of acetic acid-induced writhing response administered 30 mins before acetic acid challenge measured for 20 mins; assay type: functional, organism-based
Outline: (§1)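 Male Swiss mice pretreated ip (3-100 mg/kg) 30 min before ip acetic acid 0.6% v/v (10 mL/kg) or phenyl-p-benzoquinone 1890 µg/kg in 2% DMSO/saline. Cumulative writhing score counted over 20 min; n = 7.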

Mus musculus [5] = assay: Inhibition of carrageenan-induced neutrophil recruitment in Swiss mouse subcutaneous plantar tissue assessed as myeloperoxidase activity at 100 mg/kg, ip dosed 30 mins before carrageenan challenge measured after 3 hrs by spectrophotometry; assay type: functional, organism-based; design: dose 100 mg/kg
Outline: (§2)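 Mice given ip 100 mg/kg 30 min before intraplantar carrageenin (100 µg/paw), TNFα (300 pg/paw) or CXCL1 (20 ng/paw). Plantar tissue taken 3 h later into 50 mM K2HPO4 pH 6.0 with 0.5% HTAB, homogenized, centrifuged. Supernatant read with o-dianisidine/H2O2 at 450 nm, compared to neutrophil standard curve.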

Mus musculus [6] = assay: Antinociceptive activity in Swiss mouse assessed as inhibition of TNF-alpha-induced mechanical hypernociception at 100 mg/kg, ip dosed 30 mins before TNFalpha challenge measured after 3 hrs by electronic pressure-meter test; assay type: functional; settings: route intraperitoneal
Mus musculus [7] = assay: Antinociceptive activity in Swiss mouse assessed as inhibition of CXCL1-induced mechanical hypernociception at 100 mg/kg, ip dosed 30 mins before CXCL1 challenge measured after 3 hrs by electronic pressure-meter test; assay type: functional; settings: route intraperitoneal
Mus musculus [8] = assay: Inhibition of TNF-alpha-induced neutrophil recruitment in Swiss mouse subcutaneous plantar tissue assessed as myeloperoxidase activity at 100 mg/kg, ip dosed 30 mins before TNFalpha challenge measured after 3 hrs by spectrophotometry; assay type: functional, organism-based; design: dose 100 mg/kg; outline: as §2
Mus musculus [9] = assay: Inhibition of CXCL1-induced neutrophil recruitment in Swiss mouse subcutaneous plantar tissue assessed as myeloperoxidase activity at 100 mg/kg, ip dosed 30 mins before CXCL1 challenge measured after 3 hrs by spectrophotometry; assay type: functional, organism-based; design: dose 100 mg/kg; outline: as §2
Mus musculus [10] = assay: Antinociceptive activity in Swiss mouse assessed as inhibition of PGE2-induced mechanical hypernociception at 100 mg/kg, ip dosed 30 mins before PGE2 challenge measured after 3 hrs by electronic pressure-meter test; assay type: functional, organism-based; design: dose 100 mg/kg
Mus musculus [11] = assay: Antinociceptive activity in Swiss mouse assessed as inhibition of dopamine-induced mechanical hypernociception at 100 mg/kg, ip dosed 30 mins before dopamine challenge measured after 3 hrs by electronic pressure-meter test; assay type: functional, organism-based; design: dose 100 mg/kg
Mus musculus [12] = assay: Analgesic activity in Swiss mouse assessed as reaction time taken to jump or lick paw at 100 mg/kg, ip after 30 mins of administration by hot plate test; assay type: functional, organism-based; design: dose 100 mg/kg
Outline: (§3)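 Male Swiss mice (25-30 g) placed in glass cylinder on hot plate at 55 °C. Two control latencies taken at least 10 min apart; latency rechecked 30 and 60 min after ip dosing. Endpoint is jumping or paw licking, 30 s cutoff.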

Mus musculus [13] = assay: Analgesic activity in Swiss mouse assessed as reaction time taken to jump or lick paw at 100 mg/kg, ip after 60 mins of administration by hot plate test; assay type: functional, organism-based; design: dose 100 mg/kg; outline: as §3
Mus musculus [14] = assay: Analgesic activity in Swiss mouse assessed as reaction time taken to jump or lick paw at 8 mg/kg, ip after 30 mins of administration by hot plate test; assay type: functional, organism-based; design: dose 8 mg/kg; outline: as §3
Mus musculus [15] = assay: Analgesic activity in Swiss mouse assessed as reaction time taken to jump or lick paw at 8 mg/kg, ip after 60 mins of administration by hot plate test; assay type: functional, organism-based; design: dose 8 mg/kg; outline: as §3
Mus musculus [16] = assay: Antinociceptive activity in ip dosed Swiss mouse assessed as inhibition of phenyl-p-benzoquinone-induced writhing response administered 30 mins before phenyl-p-benzoquinone challenge measured for 20 mins; assay type: functional, organism-based; outline: as §1
Mus musculus [17] = assay: Antinociceptive activity against formalin-induced pain in Swiss mouse assessed as inhibition of hind paw flinching response during second phase of response at 100 mg/kg, ip dosed 30 mins before formalin challenge measured for 0 to 30 mins; assay type: functional, organism-based; design: dose 100 mg/kg
Outline: (§4)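 Male Swiss mice dosed ip (100 mg/kg, vehicle 20% Tween 80 in saline) 30 min before intraplantar formalin 0.1% (25 µL). Paw flinches and licking time counted 0-30 min in 5-min intervals, separating first and second phases; n = 6.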

Mus musculus [18] = assay: Antinociceptive activity against formalin-induced pain in Swiss mouse assessed as inhibition of paw licking response during second phase at 100 mg/kg, ip dosed 30 mins before formalin challenge measured for 0 to 30 mins; assay type: functional, organism-based; design: dose 100 mg/kg; outline: as §4
Mus musculus [19] = assay: Antinociceptive activity in ip dosed Swiss mouse assessed as inhibition of carrageenan-induced mechanical hypernociception administered 30 mins before carrageenan challenge measured after 3 hrs by electronic pressure-meter test; assay type: functional, organism-based
Outline: (§5)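 Male Swiss mice dosed ip (3-100 mg/kg) or po (30-300 mg/kg) in 20% Tween 80/saline 30 min before intraplantar carrageenin (100 µg/paw). Pressure-meter withdrawal threshold (average of three readings) before and 3 h after; Δ threshold in g; n = 5; one-way ANOVA with Tukey test.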

Mus musculus [20] = assay: Antinociceptive activity in Swiss mouse assessed as inhibition of carrageenan-induced mechanical hypernociception at 3 to 100 mg/kg, ip administered 30 mins before carrageenan challenge measured after 3 hrs by electronic pressure-meter test; assay type: functional; settings: dose mg/kg 3-100; route intraperitoneal; outline: as §5
Mus musculus [21] = assay: Antinociceptive activity in Swiss mouse assessed as inhibition of carrageenan-induced mechanical hypernociception at 300 mg/kg, po dosed 30 mins before carrageenan challenge measured after 3 hrs by electronic pressure-meter test; assay type: functional; outline: as §5
Mus musculus [22] = assay: Antinociceptive activity in Swiss mouse assessed as inhibition of carrageenan-induced mechanical hypernociception at 100 mg/kg, ip dosed 30 mins before carrageenan challenge measured after 1 to 5 hrs by electronic pressure-meter test; assay type: functional, organism-based; design: dose 100 mg/kg
Outline: (§6)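 Male Swiss mice given 100 mg/kg ip at 12, 6, 3 h or 30 min before intraplantar carrageenin (100 µg/paw). Mechanical withdrawal threshold by electronic pressure-meter (mean of three readings) at 1, 3 and 5 h after stimulus, expressed as change from baseline.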

Mus musculus [23] = assay: Antinociceptive activity in Swiss mouse assessed as inhibition of carrageenan-induced mechanical hypernociception at 100 mg/kg, ip dosed 3 hrs before carrageenan challenge measured after 3 hrs by electronic pressure-meter test; assay type: functional, organism-based; design: dose 100 mg/kg; outline: as §6
Mus musculus [24] = assay: Antiinflammatory activity in Swiss mouse assessed as inhibition of carrageenan-induced paw edema at 100 mg/kg, ip dosed 30 mins before carrageenan challenge measured after 0.5 to 3 hrs; assay type: functional, organism-based; design: dose 100 mg/kg
Outline: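 Male Swiss mice; ip pretreatment 30 min before intraplantar carrageenin (100 µg/paw). Paw measured with calliper before and at 30, 60, 120, 180 min after stimulus; edema = VT minus Vo per mouse.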

In the case of `O=c1c(O)c(-c2ccc(O)c(O)c2)oc2cc(O)cc(O)c12` [QUERCETIN], the inhibition (Mus musculus [1]) is reported as “Dose-dependent effect”, the inhibition in vivo at 100 mg/kg (Mus musculus [2]) is reported as 36% and the Activity (Mus musculus [3]) is reported as “inactive”. For the same compound, the inhibition (Mus musculus [4]) was “Dose-dependent effect”, the Activity (Mus musculus [5]) was “inactive” and the inhibition in vivo at 100 mg/kg (Mus musculus [6]) was 51%. For the same compound, the inhibition in vivo at 100 mg/kg (Mus musculus [7]) was 43%, the Activity (Mus musculus [8]) was “inactive” and the Activity (Mus musculus [9]) was “inactive”. The Activity (Mus musculus [10]) was “inactive”, the Activity (Mus musculus [11]) was “inactive” and the Activity (Mus musculus [12]) was “inactive”. For the same compound, the Activity (Mus musculus [13]) was “inactive”, the Activity (Mus musculus [14]) was “Active” and the Activity (Mus musculus [15]) was “Active”. For the same compound, the inhibition (Mus musculus [16]) was “Dose-dependent effect”, the Activity (Mus musculus [17]) was “Active” and the Activity (Mus musculus [18]) was “Active”. The inhibition (Mus musculus [19]) was “Dose-dependent effect”, the “inhibition (INH)” value (Mus musculus [20]) was 59% and the inhibition in vivo at 300 mg/kg (Mus musculus [21]) was 55%. For the same compound, the inhibition (Mus musculus [22]) was “Active”, the inhibition (Mus musculus [23]) was “Active” and the inhibition (Mus musculus [24]) was “Active”.
